Data published in ChEMBL document CHEMBL1795282, “Synthesis, biological evaluation, and docking studies of gigantol analogs as calmodulin inhibitors” (Eur J Med Chem, 2011).
Active and inactive are the calls of the source. The calls are words filed in the database; no cut-off is given here.

How the values were obtained:
Calmodulin-1 = Calmodulin-1 (Homo sapiens, UniProt P0DP23); experiment: Inhibition of Calmodulin-dependent PDE1 activity assessed as inorganic phosphate release after 30 min
Homo sapiens = species on record: Homo sapiens; experiment: Binding affinity to human Calmodulin M124C mutant assessed as extrinsic fluorescence quenching in phosphate buffer at pH 5.1 by mBBr fluorescence assay
Procedure, shortened: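 Ca²⁺–hCaM M124C–mBBr biosensor at 5 μM in 100 mM phosphate buffer, pH 5.1, with 10 mM CaCl₂, stirred at 37 °C and titrated with ligand. Excitation was at 381 nm, with emission scanned from 400 to 550 nm. Fractional saturation was taken as y = (F − F₀)/(F∞ − F₀) at 470 nm versus ligand concentration. Apparent constant Km, Emax and Hill coefficient came from a Hill-equation fit.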

Row | Compound | IC50 (Calmodulin-1) [µM] | Km (Homo sapiens) [µM] | Activity (Homo sapiens) | inhibition (Calmodulin-1)
1 | CCOc1ccc(CCc2cc(OC)cc(OC)c2)cc1OC | 18.4 | 9.88 |  | 
2 | COc1ccc(CCc2cc(OC)cc(OC)c2)cc1 | 146 | 21.8 |  | 
3 | COc1cc(Cc2cccc(OC)c2O)cc(OC)c1 | 56.1 | 33.8 |  | 
4 | COc1cc(O)cc(CCc2ccc(O)c(OC)c2)c1 [GIGANTOL] | 114 | 60.8 |  | 
5 | CCOc1ccc(CCc2cccc(O)c2)cc1OC | 46.1 | 58.1 |  | 
6 | COc1cc(O)cc(CCc2ccc(N(C)C)cc2)c1 | 30.1 | 12 |  | 
7 | COc1cc(O)cc(CCc2ccc3c(c2)OCO3)c1 | 31.3 | 45.5 |  | 
8 | COc1cc(O)cc(C(=O)/C=C/c2ccc(OC)c(O)c2)c1 | 37.7 | 3.89 |  | 
9 | CCOc1ccc(CCc2cc(O)cc(OC)c2)cc1OC | 54.7 | 25.3 |  | 
10 | c1ccc(Cc2ccccc2)cc1 [DIPHENYLMETHANE] | 15 |  | inactive | 
11 | COc1ccc(CCCc2ccc(O)cc2)cc1 | 62.7 | 8.7 |  | 
12 | COc1ccc(CCc2cc(O)cc(OC)c2)cc1 | 9.38 | 80 |  | 
13 | COc1cc(O)cc(C(=O)/C=C/c2ccc(O)c(OC)c2)c1 | 57.3 | 5.31 |  | 
14 | c1ccc(COc2ccccc2)cc1 |  |  | inactive | inactive
15 | c1ccc(CCc2ccccc2)cc1 |  |  | inactive | inactive
16 | COc1ccc(/C=C/C(=O)c2ccc(O)cc2)cc1 | 22.5 | 10.3 |  | 
17 | COc1cc(CCc2ccc(N(C)C)cc2)cc(OC)c1 | 36.3 | 10 |  | 
18 | COc1cc(O)cc(CCCc2ccc(O)c(OC)c2)c1 | 32.5 | 54.3 |  | 
19 | Oc1cccc(CCc2ccc3c(c2)OCO3)c1 | 75.9 | 63.8 |  | 
20 | Oc1cccc(CCCc2ccc3c(c2)OCO3)c1 | 22.9 | 14.2 |  | 
21 | COc1cc(Cc2ccc(O)c(OC)c2)cc(OC)c1 | 54.7 | 33.1 |  | 
